SMILES strings stand for the structures. The list shows a part of the results. Activity calls are given as the source filed them.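 The calls were made as follows, unless noted: active = inhibition above the mean over all tested compounds plus 3 SD, which no compound reached; inactive = the rest.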

(Lyso)-N-acylphosphatidylethanolamine lipase (Mus musculus), sequence (Q8VD66 whole entry, looked up): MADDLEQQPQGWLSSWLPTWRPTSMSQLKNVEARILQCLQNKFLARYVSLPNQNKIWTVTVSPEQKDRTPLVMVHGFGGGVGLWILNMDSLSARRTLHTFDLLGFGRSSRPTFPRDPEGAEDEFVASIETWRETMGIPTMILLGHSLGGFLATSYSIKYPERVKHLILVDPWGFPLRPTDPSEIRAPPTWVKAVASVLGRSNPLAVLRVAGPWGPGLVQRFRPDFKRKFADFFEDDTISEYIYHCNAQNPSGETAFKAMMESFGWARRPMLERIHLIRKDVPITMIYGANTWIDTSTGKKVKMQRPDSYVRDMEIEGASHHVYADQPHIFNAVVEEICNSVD

The first test deals with COUP transcription factor 2 (Homo sapiens) (UniProt P24468). Briefly: NR2F2 transcriptional activity inhibitors, confirmation, cell-based, luciferase reporter, HEK293, triplicate (AID 687008;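 active = mean inhibition over three repeats above a set limit taken from the earlier primary screen, cut at about 38% in these data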;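 also: 100% = cells given the luciferase reporter alone without the COUP-TF2 vector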). Conditions: HEK293 NGFI-A luciferase reporter, luminescence; at 8.5 µM; active compounds read high. (In general: A reporter such as luciferase makes a cellular process visible.)
COUP transcription factor 2 (Homo sapiens), sequence (P24468 whole entry, looked up): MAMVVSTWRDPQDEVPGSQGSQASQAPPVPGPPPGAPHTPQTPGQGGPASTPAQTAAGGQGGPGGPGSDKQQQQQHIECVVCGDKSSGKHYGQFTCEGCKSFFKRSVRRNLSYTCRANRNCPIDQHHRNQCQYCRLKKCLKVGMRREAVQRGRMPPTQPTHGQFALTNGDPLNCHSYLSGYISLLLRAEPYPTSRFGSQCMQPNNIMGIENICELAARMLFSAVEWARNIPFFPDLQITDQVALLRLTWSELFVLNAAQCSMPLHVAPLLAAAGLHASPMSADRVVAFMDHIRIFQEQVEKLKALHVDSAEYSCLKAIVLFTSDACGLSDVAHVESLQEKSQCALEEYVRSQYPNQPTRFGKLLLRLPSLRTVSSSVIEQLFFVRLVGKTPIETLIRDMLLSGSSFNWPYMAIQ
Usually inhibition stands for the change of the read-out against control, counted positive when it falls. In the case of `COc1ccc2c(c1)c(=Cc1ccc(N(C)C)cc1)c1cc(-c3ccccc3)[n+](C)n12`, the inhibition is 86.4% (active).
As to `CN(O)C(=S)c1ccccc1`, the inhibition is -5.38% (inactive).
Still for that read-out and setting: for `O=C(Nc1ccccc1Cl)/C(Cl)=C(\Cl)S(=O)c1ccccc1` (configuration not stated) the value was 101% (active).
The same measure, in the same setting: for `CCCCCCCCn1c2c(c(=N)c3c1CCC3)CCCC2` the value was 87.4% (active).

The next test has as its target (Lyso)-N-acylphosphatidylethanolamine lipase (Mus musculus) (UniProt Q8VD66). Briefly: ABHD4 inhibitors, retest, confirmation, biochemical, fluorescence polarization, mouse (AID 720658;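 active = mean inhibition across replicates above the hit cutoff set in the primary screen, cut at about 30% in these data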;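 also: 0% = wild-type ABHD4 with DMSO and 100% = catalytically dead S159A mutant with DMSO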). Particulars: purified mABHD4, FP-Rh probe fluorescence polarization; at 8.92 µM; active compounds read high. A digest of the protocol: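 material = wild-type mouse ABHD4 | signal = fluorescence polarization, excitation 525 nm, emission 598 nm | times = 45 min compound pretreatment plus 60 min FP-Rh labeling, 25 °C | also added = Rhodamine-tagged fluorophosphonate probe FP-Rh | read-out = percent inhibition scaled between wild-type DMSO and S159A mutant wells | medium = HEPES-saline buffer with 0.01% Pluronic F-127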
(Polarisation of emitted light reports the rotation of a fluorescent probe.)
Regarding `Cc1cc(C(=O)N/N=C/c2ccc(O)c([N+](=O)[O-])c2)c(C)n1-c1ccc(F)cc1`, the inhibition is 74% (active).
With `CCN(CC)CCCC(C)n1c2nc(=O)[nH]c(=O)c-2nc2cc(Cl)ccc21` (configuration not stated), the inhibition is 44.4% (active).
On the same count and under the same terms, for `NC1=CC(=O)C(=O)c2cccnc21` the value was 68.3% (active); for `O=C1C=CC(=O)N1c1ccc(N2CCCCC2)cc1`, 17.5% (inactive).
Consider `Cc1ccc(S(=O)(=O)/N=C2\C=C(NS(=O)(=O)c3ccc(C)cc3)C(=O)c3ccccc32)cc1`, for which the inhibition is 60.6% (active).

In another test the test system is HIV-1 integrase (multimerization). Kind of test: HIV-1 IN multimer formation enhancers, counter-screen for LEDGF/p75 integration inhibitor project, biochemical, TR-FRET (AID 1053131; in the data active = activation above about 8.9%). Conditions: TR-FRET HIV-1 integrase multimerization, at 7.7 µM, active compounds read high.
Turning to `CO/N=C(\C(=O)N[C@@H]1C(=O)N2C(C(=O)O)=C(COC(C)=O)CS[C@H]12)c1csc(N)n1` (stereo in doubt), the activation is 0.25% (inactive).
Take `COc1ccc2c(c1)c(=Cc1ccc(N(C)C)cc1)c1cc(-c3ccccc3)[n+](C)n12`: the activation is 6.29% (inactive).
Take `NNc1cccc(C=Cc2ccccc2)cc1=O`: the activation was 13.3% (active).
Regarding `Cc1cc(C(=O)N/N=C/c2ccc(O)c([N+](=O)[O-])c2)c(C)n1-c1ccc(F)cc1`, the activation is 14.2% (active).
In the case of `C=CC1=C(C(=O)O)N2C(=O)[C@@H](NC(=O)/C(=N\OCC(=O)O)c3csc(N)n3)[C@H]2SC1`, the activation is 85.5% (active).
Take `CCN(CC)CCCC(C)n1c2nc(=O)[nH]c(=O)c-2nc2cc(Cl)ccc21` (configuration not stated): the activation was 2.04% (inactive).
Consider `CN(O)C(=S)c1ccccc1`, for which the activation is 0.55% (inactive).
For `Cc1ccc(Cc2cnc(N)s2)o1`, the activation was 6.28% (inactive).
Turning to `C=CC1=C(C(=O)O)N2C(=O)[C@@H](NC(=O)/C(=N/OCC(=O)O)c3csc(N)n3)[C@H]2SC1`, the activation was 42.3% (active).
`O=C(NNC(=O)c1ccccc1O)c1ccccc1O`: the activation was 0.99% (inactive).
As to `NC1=CC(=O)C(=O)c2cccnc21`, the activation was 45.1% (active).
The same measure, in the same setting: for `O=C1C=CC(=O)N1c1ccc(N2CCCCC2)cc1` the value was 1.69% (inactive); for `Cc1ccccc1NCC(=O)N/N=C\c1ccc([N+](=O)[O-])s1`, -0.2% (inactive); for `Cn1ccc(=Nc2ccc(NC(=O)c3ccc(N=c4ccn(C)c5ccc([N+](=O)[O-])cc45)cc3)cc2)cc1`, -0.71% (inactive).
As to `Cc1ccc(S(=O)(=O)/N=C2\C=C(NS(=O)(=O)c3ccc(C)cc3)C(=O)c3ccccc32)cc1`, the activation was -1.1% (inactive).
With `COc1ccc2[nH]c3c(C)c4cc[n+](C)cc4c(C)c3c2c1`, the activation is 9.5% (active).

Test system in the next test: not listed separately
Kind of test: TR-FRET optical interference artefacts, confirmation, artefact control for LEDGF/p75-dependent integration inhibitor project, biochemical, HIV-1 IN multimerization (AID 1053135).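 Also: 0% = integrase with antibodies and DMSO and 100% = antibodies without integrase.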 Particulars: TR-FRET optical interference counterscreen, at 7.7 µM, active compounds read high. On the technique in general: TR-FRET usually uses a lanthanide donor and a delayed reading to cut background.
In the case of `CO/N=C(\C(=O)N[C@@H]1C(=O)N2C(C(=O)O)=C(COC(C)=O)CS[C@H]12)c1csc(N)n1` (stereo in doubt), the inhibition was -1.28% (inactive).
Consider `COc1ccc2c(c1)c(=Cc1ccc(N(C)C)cc1)c1cc(-c3ccccc3)[n+](C)n12`, for which the inhibition is -22.4% (inactive).
Consider `NNc1cccc(C=Cc2ccccc2)cc1=O`, for which the inhibition was -47.7% (inactive).
Regarding `Cc1cc(C(=O)N/N=C/c2ccc(O)c([N+](=O)[O-])c2)c(C)n1-c1ccc(F)cc1`, the inhibition is -71.4% (inactive).
Consider `C=CC1=C(C(=O)O)N2C(=O)[C@@H](NC(=O)/C(=N\OCC(=O)O)c3csc(N)n3)[C@H]2SC1`, for which the inhibition is -430% (inactive).
Regarding `CCN(CC)CCCC(C)n1c2nc(=O)[nH]c(=O)c-2nc2cc(Cl)ccc21` (configuration not stated), the inhibition is -7.01% (inactive).
Still for that read-out and setting: for `CN(O)C(=S)c1ccccc1` the value was -2.07% (inactive); for `Cc1ccc(Cc2cnc(N)s2)o1`, -22.6% (inactive); for `C=CC1=C(C(=O)O)N2C(=O)[C@@H](NC(=O)/C(=N/OCC(=O)O)c3csc(N)n3)[C@H]2SC1`, -213% (inactive).
Same read-out and setting: with `O=C(NNC(=O)c1ccccc1O)c1ccccc1O` the figure was -4.93% (inactive).
With `NC1=CC(=O)C(=O)c2cccnc21`, the inhibition is -160% (inactive).
`O=C1C=CC(=O)N1c1ccc(N2CCCCC2)cc1`: the inhibition was -8.48% (inactive).
Take `Cc1ccccc1NCC(=O)N/N=C\c1ccc([N+](=O)[O-])s1`: the inhibition was 1.03% (inactive).
Take `Cn1ccc(=Nc2ccc(NC(=O)c3ccc(N=c4ccn(C)c5ccc([N+](=O)[O-])cc45)cc3)cc2)cc1`: the inhibition was 2.56% (inactive).
On the same count and under the same terms, with `Cc1ccc(S(=O)(=O)/N=C2\C=C(NS(=O)(=O)c3ccc(C)cc3)C(=O)c3ccccc32)cc1` the figure was 5.59% (inactive); with `COc1ccc2[nH]c3c(C)c4cc[n+](C)cc4c(C)c3c2c1`, -47.7% (inactive).

In a further test the test system is HIV-1 integrase / human LEDGF/p75 complex. Kind of test: inhibitors of HIV-1 IN-LEDGF/p75 DNA integration, confirmation, biochemical, TR-FRET (AID 1053136; in the data active = inhibition above about 14%). Particulars: TR-FRET LEDGF/p75-dependent HIV-1 integration, at 3.7 µM, active compounds read high.
Consider `CO/N=C(\C(=O)N[C@@H]1C(=O)N2C(C(=O)O)=C(COC(C)=O)CS[C@H]12)c1csc(N)n1` (stereo in doubt), for which the inhibition was 42.8% (active).
On the same count and under the same terms, for `COc1ccc2c(c1)c(=Cc1ccc(N(C)C)cc1)c1cc(-c3ccccc3)[n+](C)n12` the value was -6.4% (inactive).
As to `NNc1cccc(C=Cc2ccccc2)cc1=O`, the inhibition was 33.8% (active).
With `Cc1cc(C(=O)N/N=C/c2ccc(O)c([N+](=O)[O-])c2)c(C)n1-c1ccc(F)cc1`, the inhibition was 17.8% (active).
Take `C=CC1=C(C(=O)O)N2C(=O)[C@@H](NC(=O)/C(=N\OCC(=O)O)c3csc(N)n3)[C@H]2SC1`: the inhibition is 62.9% (active).
Consider `CCN(CC)CCCC(C)n1c2nc(=O)[nH]c(=O)c-2nc2cc(Cl)ccc21` (configuration not stated), for which the inhibition is 59.8% (active).
Take `CN(O)C(=S)c1ccccc1`: the inhibition was -6.13% (inactive).
For `Cc1ccc(Cc2cnc(N)s2)o1`, the inhibition is 10.6% (inactive).
The same measure, in the same setting: for `C=CC1=C(C(=O)O)N2C(=O)[C@@H](NC(=O)/C(=N/OCC(=O)O)c3csc(N)n3)[C@H]2SC1` the value was 90.4% (active); for `O=C(NNC(=O)c1ccccc1O)c1ccccc1O`, 62.9% (active); for `NC1=CC(=O)C(=O)c2cccnc21`, 79.9% (active).
The same measure, in the same setting: for `O=C1C=CC(=O)N1c1ccc(N2CCCCC2)cc1` the value was 5.47% (inactive); for `Cc1ccccc1NCC(=O)N/N=C\c1ccc([N+](=O)[O-])s1`, -2.15% (inactive).
Consider `Cn1ccc(=Nc2ccc(NC(=O)c3ccc(N=c4ccn(C)c5ccc([N+](=O)[O-])cc45)cc3)cc2)cc1`, for which the inhibition was 21% (active).
Regarding `Cc1ccc(S(=O)(=O)/N=C2\C=C(NS(=O)(=O)c3ccc(C)cc3)C(=O)c3ccccc32)cc1`, the inhibition was 12% (inactive).
In the case of `COc1ccc2[nH]c3c(C)c4cc[n+](C)cc4c(C)c3c2c1`, the inhibition was 42.7% (active).

(Values after PubChem BioAssay.)
